Assay results reported in ChEMBL document CHEMBL5532673, “Design and Discovery of Novel NLRP3 Inhibitors and PET Imaging Radiotracers Based on a 1,2,3-Triazole-Bearing Scaffold” (J Med Chem, 2024).
Activity calls are given as the source filed them. No cut-off for these calls is given here.

Tests used:
[1] = biological target: NACHT, LRR and PYD domains-containing protein 3 (Mus musculus, UniProt Q8R4B8); test: Inhibition of NLRP3 inflammasome activation in LPS treated mouse J774.A1 cells assessed as inhibition of ATP-stimulated IL-1beta secretion pre-incubated for 30 mins followed by ATP addition measured after 30 mins by ELISA; type: cell-based
Sequence of NACHT, LRR and PYD domains-containing protein 3 (Q8R4B8 whole entry, the tested form may be a part): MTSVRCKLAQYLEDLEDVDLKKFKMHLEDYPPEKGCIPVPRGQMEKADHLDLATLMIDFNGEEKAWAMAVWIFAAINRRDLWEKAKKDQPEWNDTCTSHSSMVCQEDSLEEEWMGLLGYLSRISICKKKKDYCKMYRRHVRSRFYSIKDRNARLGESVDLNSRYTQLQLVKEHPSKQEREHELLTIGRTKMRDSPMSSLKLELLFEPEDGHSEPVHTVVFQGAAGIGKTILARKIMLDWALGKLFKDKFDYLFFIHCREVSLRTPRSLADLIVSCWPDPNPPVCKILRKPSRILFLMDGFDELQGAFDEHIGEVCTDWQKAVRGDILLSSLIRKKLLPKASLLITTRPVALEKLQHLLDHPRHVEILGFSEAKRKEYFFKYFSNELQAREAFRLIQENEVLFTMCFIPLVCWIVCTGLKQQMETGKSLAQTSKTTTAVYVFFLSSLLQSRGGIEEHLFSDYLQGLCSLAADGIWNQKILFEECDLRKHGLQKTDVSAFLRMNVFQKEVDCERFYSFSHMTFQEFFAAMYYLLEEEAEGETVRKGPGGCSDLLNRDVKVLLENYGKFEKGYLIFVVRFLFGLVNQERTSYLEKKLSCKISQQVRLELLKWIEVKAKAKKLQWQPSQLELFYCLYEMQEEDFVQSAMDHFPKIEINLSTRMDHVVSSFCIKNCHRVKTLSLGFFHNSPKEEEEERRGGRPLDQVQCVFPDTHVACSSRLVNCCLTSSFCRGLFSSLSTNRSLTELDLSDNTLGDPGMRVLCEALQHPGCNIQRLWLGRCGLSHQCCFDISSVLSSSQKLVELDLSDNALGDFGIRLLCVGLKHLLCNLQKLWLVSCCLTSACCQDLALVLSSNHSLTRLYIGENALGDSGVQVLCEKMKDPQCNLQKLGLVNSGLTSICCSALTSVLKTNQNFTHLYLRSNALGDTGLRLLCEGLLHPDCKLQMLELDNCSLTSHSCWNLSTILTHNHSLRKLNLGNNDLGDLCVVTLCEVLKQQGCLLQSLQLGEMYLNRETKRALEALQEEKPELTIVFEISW
Method in brief: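 Murine J774A.1 macrophages seeded at 1×10^5 cells/well overnight, then primed with E. coli O111:B4 LPS (final 1 µg/mL) for 4.5 h. Compounds added for 30 min, then ATP (5 mM) for 30 min to activate NLRP3. IL-1β released into the supernatant quantified by mouse IL-1β ELISA.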

[2] = biological target: NLR family CARD domain-containing protein 4 (Mus musculus) (UniProt Q3UP24); test: Inhibition of NLRC4 inflammasome activation in LPS treated mouse J774.A1 cells assessed as inhibition of IL-1beta secretion at 10 uM pre-incubated for 1 hr followed by flagellin stimulation for 6 hrs by ELISA; type: cell-based; settings: time 7.0 hrs
Sequence of NLR family CARD domain-containing protein 4 (Mus musculus) (Q3UP24 whole entry, the tested form may be a part): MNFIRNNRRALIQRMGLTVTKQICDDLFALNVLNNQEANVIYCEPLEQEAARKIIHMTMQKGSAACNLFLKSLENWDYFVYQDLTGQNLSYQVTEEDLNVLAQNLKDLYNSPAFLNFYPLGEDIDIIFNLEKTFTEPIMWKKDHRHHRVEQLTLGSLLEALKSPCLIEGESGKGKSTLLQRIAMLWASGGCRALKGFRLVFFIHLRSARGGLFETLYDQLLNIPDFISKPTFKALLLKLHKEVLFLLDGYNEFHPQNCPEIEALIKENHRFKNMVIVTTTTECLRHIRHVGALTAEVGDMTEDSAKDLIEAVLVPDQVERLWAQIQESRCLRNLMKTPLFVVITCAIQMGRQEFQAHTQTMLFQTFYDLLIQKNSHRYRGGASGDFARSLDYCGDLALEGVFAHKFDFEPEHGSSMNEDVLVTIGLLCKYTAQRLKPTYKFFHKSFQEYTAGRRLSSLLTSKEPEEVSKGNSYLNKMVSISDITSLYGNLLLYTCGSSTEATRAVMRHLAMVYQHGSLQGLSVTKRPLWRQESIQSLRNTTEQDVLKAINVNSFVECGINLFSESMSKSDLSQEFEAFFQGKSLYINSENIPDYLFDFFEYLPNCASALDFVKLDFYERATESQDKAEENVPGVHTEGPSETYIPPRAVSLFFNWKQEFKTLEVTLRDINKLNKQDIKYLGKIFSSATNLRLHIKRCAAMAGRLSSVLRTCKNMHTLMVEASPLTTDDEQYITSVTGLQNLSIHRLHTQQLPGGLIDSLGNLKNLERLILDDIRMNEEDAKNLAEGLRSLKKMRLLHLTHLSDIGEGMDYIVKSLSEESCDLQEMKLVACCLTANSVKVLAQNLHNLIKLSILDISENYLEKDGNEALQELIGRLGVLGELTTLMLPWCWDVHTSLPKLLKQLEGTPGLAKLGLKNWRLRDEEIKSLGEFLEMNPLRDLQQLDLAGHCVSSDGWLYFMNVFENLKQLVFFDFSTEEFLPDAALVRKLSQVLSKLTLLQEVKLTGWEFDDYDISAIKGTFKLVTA
Method in brief: (§1)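 J774A.1 cells at 1×10^5/well, plated overnight. Co-treated with LPS (1 µg/mL) and compound for 1 h. AIM2 triggered by poly(dA:dT) (4 µg/mL) transfected with Lipofectamine 2000 for 4 h. NLRC4 triggered by flagellin (1 µg/mL) delivered with a transfection kit for 6 h. Supernatant IL-1β read by mouse ELISA.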

[3] = biological target: T1, Interferon-inducible protein AIM2 (Mus musculus) (UniProt Q91VJ1); test: Inhibition of AIM2 inflammasome activation in LPS treated mouse J774.A1 cells assessed as inhibition of IL-1beta secretion at 3 uM pre-incubated for 1 hr followed by Poly (dA:dT) stimulation for 4 hrs by ELISA; type: cell-based; settings: time 5.0 hrs; method in brief: as §1
T1 sequence (whole entry): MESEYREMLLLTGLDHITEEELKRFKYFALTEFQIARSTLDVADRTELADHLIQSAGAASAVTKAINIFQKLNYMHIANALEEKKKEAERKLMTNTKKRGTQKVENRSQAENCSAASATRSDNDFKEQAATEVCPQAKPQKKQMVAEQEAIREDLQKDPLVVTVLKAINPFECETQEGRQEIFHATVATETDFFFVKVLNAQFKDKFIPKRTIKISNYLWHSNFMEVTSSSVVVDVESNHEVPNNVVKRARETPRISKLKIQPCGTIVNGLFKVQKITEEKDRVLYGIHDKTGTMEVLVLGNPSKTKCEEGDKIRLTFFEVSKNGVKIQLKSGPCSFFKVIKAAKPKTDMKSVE

[4] = biological target: NACHT, LRR and PYD domains-containing protein 3 (Mus musculus) (UniProt Q8R4B8); test: Inhibition of NLRP3 inflammasome activation in LPS treated mouse J774.A1 cells assessed as inhibition of TNF-alpha secretion at <=3 uM followed by LPS addition measured after 4.5 hrs by ELISA; type: cell-based
Sequence of NACHT, LRR and PYD domains-containing protein 3 (Mus musculus) (Q8R4B8 whole entry, the tested form may be a part): as the sequence (Q8R4B8 whole entry, the tested form may be a part) above

[5] = biological target: T1, Interferon-inducible protein AIM2 (Mus musculus); test: Inhibition of AIM2 inflammasome activation in LPS treated mouse J774.A1 cells assessed as inhibition of IL-1beta secretion at 10 uM pre-incubated for 1 hr followed by Poly (dA:dT) stimulation for 4 hrs by ELISA; type: cell-based; settings: time 5.0 hrs; method in brief: as §1
[6] = biological target: NLR family CARD domain-containing protein 4 (Mus musculus) (UniProt Q3UP24); test: Inhibition of NLRC4 inflammasome activation in LPS treated mouse J774.A1 cells assessed as inhibition of IL-1beta secretion at 3 uM pre-incubated for 1 hr followed by flagellin stimulation for 6 hrs by ELISA; type: cell-based; settings: time 7.0 hrs; method in brief: as §1
[7] = biological target: NACHT, LRR and PYD domains-containing protein 3 (Mus musculus) (UniProt Q8R4B8); test: Inhibition of NLRP3 inflammasome activation in LPS treated mouse J774.A1 cells assessed as inhibition of TNF-alpha secretion at 0.1 to 10 uM followed by LPS addition measured after 4.5 hrs by ELISA; type: cell-based; settings: dose 0.1-10 µM
[8] = biological target: NACHT, LRR and PYD domains-containing protein 3 (Mus musculus) (UniProt Q8R4B8); test: Binding affinity to NLRP3 in wild type C57BL/6 mouse brain incubated for 20 mins in presence of compound MCC950 by autoradiography; type: tissue-based; settings: tested as the 11C-labelled form
Method in brief: (§2)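 Frozen mouse brain sections preincubated in 50 mM Tris-HCl pH 7.4 for 30 min at ambient temperature, then incubated 20 min at ambient temperature with [11C]8 (5 mCi/L, ~1 nM). For blocking, unlabeled ligand (10 μM) added to the incubation solution beforehand (n = 4). Sections washed in Tris-HCl (3 × 5 min), dried, exposed to imaging plates 120 min; ROI signal given as DLU/mm2.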

[9] = biological target: NACHT, LRR and PYD domains-containing protein 3 (Mus musculus) (UniProt Q8R4B8); test: Binding affinity to NLRP3 in wild type C57BL/6 mouse brain incubated for 20 mins in presence of compound 8 by autoradiography; type: tissue-based; settings: tested as the 11C-labelled form; method in brief: as §2
[10] = biological target: NACHT, LRR and PYD domains-containing protein 3 (Mus musculus) (UniProt Q8R4B8); test: Inhibition of NLRP3 inflammasome activation in LPS treated mouse J774.A1 cells assessed as inhibition of nigericin-stimulated IL-1beta secretion at 0.1 to 1 uM pre-incubated for 30 mins followed by nigericin addition measured after 30 mins by ELISA; type: cell-based; settings: dose 0.1-1 µM, time 60.0 min
[11] = biological target: NACHT, LRR and PYD domains-containing protein 3 (Mus musculus) (UniProt Q8R4B8); test: Inhibition of NLRP3 inflammasome activation in LPS treated mouse J774.A1 cells assessed as inhibition of ATP-stimulated IL-1beta secretion at 0.1 to 1 uM pre-incubated for 30 mins followed by ATP addition measured after 30 mins by ELISA; type: cell-based; settings: dose 0.1-1 µM, time 60.0 min
Method in brief: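 J774A.1 cells plated at 1 × 10^5 cells/well overnight, primed with E. coli 0111:B4 LPS (final 1 μg/mL) for 4.5 h. Compound added for 30 min, then ATP (5 mM) for 30 min to activate NLRP3. IL-1β in supernatant measured by mouse IL-1β ELISA.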

[12] = biological target: NACHT, LRR and PYD domains-containing protein 3 (Mus musculus) (UniProt Q8R4B8); test: Binding affinity to NLRP3 in C57BL/6 mouse brain expressing nIrp3-/- incubated for 20 mins by autoradiography; type: tissue-based; settings: tested as the 11C-labelled form; method in brief: as §2
[13] = biological target: NACHT, LRR and PYD domains-containing protein 3 (Mus musculus) (UniProt Q8R4B8); test: Binding affinity to NLRP3 in wild type C57BL/6 mouse brain incubated for 20 mins by autoradiography; type: tissue-based; settings: tested as the 11C-labelled form; method in brief: as §2
[14] = Drug uptake in monkey brain assessed as standardized uptake value at iv administration by PET/MR imaging analysis; type: ADME, organism-based, Macaca mulatta; settings: rhesus monkey, in vivo
Method in brief: (§3)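 Single rhesus macaque (n=1). Radiotracer 5.20 mCi given i.v. through an antecubital catheter. Dynamic PET/MR acquired on a 3T scanner with a BrainPET insert, 3D-OSEM reconstruction, registration to the INIA19/NeuroMaps atlas. Regional activity expressed as SUV, with an arterial line for plasma metabolite analysis.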

[15] = Drug uptake in monkey cerebellum at iv administration by PET/MR imaging analysis; type: ADME, organism-based, Macaca mulatta; settings: rhesus monkey, in vivo; method in brief: as §3
[16] = Drug uptake in monkey hippocampus at iv administration by PET/MR imaging analysis; type: ADME, organism-based, Macaca mulatta; settings: rhesus monkey, in vivo; method in brief: as §3
[17] = Drug uptake in monkey thalamus at iv administration by PET/MR imaging analysis; type: ADME, organism-based, Macaca mulatta; settings: rhesus monkey, in vivo; method in brief: as §3
[18] = Drug uptake in monkey insula at iv administration by PET/MR imaging analysis; type: ADME, organism-based, Macaca mulatta; settings: rhesus monkey, in vivo; method in brief: as §3
[19] = Drug uptake in monkey putamen at iv administration by PET/MR imaging analysis; type: ADME, organism-based, Macaca mulatta; settings: rhesus monkey, in vivo; method in brief: as §3

Structure (SMILES) | IC50 ([1]; read-out: IC50) | other results
CCCOc1ccc(Cl)cc1Cn1cc(-c2ccc(C(F)(F)F)cc2)nn1 | 12800 nM | 
COc1ccc(-c2cn(Cc3cc(Cl)ccc3OC)nn2)cc1 | 1310 nM | 
COc1ccc(Cl)cc1Cn1cc(-c2ccc(C(=O)O)cc2)nn1 | 14000 nM | 
COC(=O)c1ccc(-c2cn(Cc3cc(Cl)ccc3OC)nn2)nc1 | 2310 nM | 
COC(=O)c1ccc(-c2cn(Cc3cc(C(F)(F)F)ccc3OC)nn2)cc1 | 810 nM | 
CCCOc1ccc(Cl)cc1Cn1cc(-c2ccccc2)nn1 |  | inhibition [2]: Active; inhibition [3]: Active; inhibition [4]: inactive; inhibition [5]: Active; inhibition [6]: Active
COC(=O)c1ccc(-c2cn(Cc3cc(Cl)ccc3OC)nn2)c(F)c1 | 1620 nM | 
COC(=O)c1ccc(-c2cn(Cc3ccccc3OC(F)F)nn2)cc1 | 8060 nM | 
COC(=O)c1ccc(-c2cn(Cc3cccc(Cl)c3)nn2)cc1 | 2160 nM | 
COC(=O)c1ccc(-c2cn(Cc3ccccc3)nn2)cc1 |  | IC50 ([1]; j774.a1): Not Active
COC(=O)c1ccc(-c2cn(Cc3cc(Cl)ccc3OC)nn2)c(C)c1 | 2030 nM | 
COC(=O)c1ccc(-c2cn(Cc3cc(F)c(F)cc3OC)nn2)cc1 | 2470 nM | 
COC(=O)c1ccc(-c2cn(Cc3cc(F)ccc3OC)nn2)cc1 | 1500 nM | 
COC(=O)c1ccc(-c2cn(Cc3cc(Cl)ccc3OC)nn2)cc1 |  | inhibition [2]: inactive; inhibition [7]: inactive; Activity [8]: Active; Activity [9]: Active; inhibition [10]: Active; inhibition [11]: Active; Activity [12]: Active; inhibition [5]: inactive; Activity [13]: Active
CCCOc1ccc(Cl)cc1Cn1cc(-c2ccc(C(=O)O)cc2)nn1 | 12000 nM | 
COC(=O)c1ccc(-c2cn(Cc3ccccc3OC)nn2)cc1 | 3720 nM | 
COC(=O)c1ccc(-c2cn(Cc3cc(Br)ccc3OC)nn2)cc1 | 1070 nM | 
COC(=O)c1ccc(-c2cn(Cc3c(OC)ccc(F)c3F)nn2)cc1 | 2860 nM | 
CCCOc1ccc(Cl)cc1Cn1cc(-c2ccc(S(N)(=O)=O)cc2)nn1 | 1510 nM | 
COC(=O)c1ccc(-c2cn(Cc3cc(Cl)ccc3O[11CH3])nn2)cc1 |  | SUV [14]: > 3; Drug uptake [15]: Active; Drug uptake [16]: Active; Drug uptake [17]: Active; Drug uptake [18]: Active; Drug uptake [19]: Active
CCCOc1ccc(Cl)cc1Cn1cc(-c2ccc(F)cc2)nn1 | 4280 nM | 
COC(=O)c1ccc(-c2cn(Cc3cc(F)cc(F)c3OC)nn2)cc1 |  | IC50 ([1]; j774.a1): Not Active
COC(=O)c1ccc(-c2cn(Cc3cc(Cl)ccc3O)nn2)cc1 | 3130 nM | 
COC(=O)c1cccc(-c2cn(Cc3cc(Cl)ccc3OC)nn2)c1 | 1610 nM | 
CCCOc1ccc(Cl)cc1Cn1cc(-c2ccc(C)cc2)nn1 | 8360 nM | 
COC(=O)c1ccc(-c2cn(Cc3cc(Cl)ccc3C(F)(F)F)nn2)cc1 |  | IC50 ([1]; j774.a1): Not Active
COc1ccc(Cl)cc1Cn1cc(-c2ccc(C(=O)N3CCC3)cc2)nn1 | 1430 nM | 
CNC(=O)c1ccc(-c2cn(Cc3cc(Cl)ccc3OC)nn2)cc1 | 4210 nM | 
CCCOc1ccc(Cl)cc1Cn1cc(-c2ccc(C(=O)OC)cc2)nn1 | 1210 nM | 
COC(=O)c1ccc(-c2cn(Cc3cc(Cl)cc(OC)c3)nn2)cc1 | 510 nM | 
